Measurements as given in ChEMBL document CHEMBL4316598, “Synthesis, antiproliferative and apoptosis induction potential activities of novel bis(indolyl)hydrazide-hydrazone derivatives” (Bioorg Med Chem, 2019).
Active and inactive are the calls of the source. No cut-off for these calls is given here.

Experiments:
MCF7 [1] = experiment: Induction of apoptosis in human MCF7 cells assessed as viable cells at 1 uM after 16 hrs by annexin-V FITC/propidium iodide staining based flow cytometric analysis relative to control; format: functional; settings: MCF7, 16 h, read-out: Activity
Summary of the method: (§1)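 Cells were grown in DMEM with 10% heat-inactivated FBS at 37 °C and 5% CO₂, then plated at 500,000 cells/well in 24-well plates. They were treated from a DMSO stock (DMSO ≤0.1%) for 8, 12 or 16 h. After a PBS wash, cells were resuspended in binding buffer (10 mM HEPES pH 7.4, 2.5 mM CaCl₂, 140 mM NaCl, 0.1% BSA), stained 40 min with FITC-annexin V, then with PI, and run on the flow cytometer immediately. Values are the mean of three independent experiments.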

MCF7 [2] = experiment: Induction of ROS generation in human MCF7 cells at 5 uM after 4 to 8 hrs in presence of NAC by DCFH-DA staining-based fluorescence spectrophotometric analysis; format: functional, cell-based
Summary of the method: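 DCFH-DA ROS: HeLa or MCF-7 cells at 2×10^6/well cultured 12 h, treated 4 or 8 h; t-BHP (10 μM) is the positive control. DCFH-DA 10 μM added for 10 min at 37 °C, cells washed twice with PBS. Fluorescence read at ex 485/em 520 nm. For the NAC arm, NAC (5 mM) is added to the medium before treatment.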

HeLa [3] = experiment: Induction of apoptosis in human HeLa cells assessed as viable cells at 1 uM after 16 hrs by annexin-V FITC/propidium iodide staining based flow cytometric analysis relative to control; format: functional; settings: read-out: Activity; summary of the method: as §1
[4] = molecular target: MAP kinase p38 (Homo sapiens) (UniProt O15264+Q15759+Q16539+P53778); experiment: Activation of MAPK p38 phosphorylation in human MCF7 cells assessed as increase in ratio of phosphorylated p38 to total p38 level at 5 uM in presence of p38 kinase inhibitor […] by ELISA; format: cell-based
Summary of the method: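 Cell-based ELISA: HeLa or MCF-7 cells (20×10^3/well) grown overnight at 37 °C, 5% CO2, treated with 5 μM, then fixed and blocked. Probed with rabbit anti-total and anti-phospho P38, JNK or ERK1/2 (1:100), then HRP anti-rabbit IgG. Result is the phospho/total ratio; inhibitor arms use […], […] or SP600125. n=3.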

HeLa [5] = experiment: Induction of caspase-dependent apoptosis in human HeLa cells assessed as activation of caspase-3 at 1 to 3 uM after 24 hrs by Western blot analysis; format: functional, cell-based
Summary of the method: (§2)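 Cleaved caspase-3 immunoblot. Cells were exposed at 1, 3 and 5 µM for 24 h at 37 °C, with paclitaxel 3 µM as positive control. Lysis was in ice-cold Triton X-100 buffer, and protein was measured by BCA. Lysates were separated by electrophoresis, transferred to nitrocellulose and blocked in milk. Primary antibody was applied overnight at 4 °C and secondary for 1 h at 28 °C. Detection was by enhanced chemiluminescence.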

MCF7 [6] = experiment: Induction of caspase-dependent apoptosis in human MCF7 cells assessed as activation of caspase-7 at 1 to 3 uM after 24 hrs by Western blot analysis; format: functional, cell-based
Summary of the method: (§3)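 Cells were treated at 1, 3 and 5 µM for 24 h at 37 °C. Lysis was in ice-cold Triton X-100 buffer with protease and phosphatase inhibitors; nuclear proteins were extracted separately. Protein was quantified by BCA. Lysates were separated by electrophoresis, transferred to nitrocellulose and blocked in non-fat milk for 1 h. Primary antibody was applied overnight at 4 °C and secondary for 1 h at 28 °C. Detection was by enhanced chemiluminescence.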

HeLa [7] = experiment: Induction of apoptosis in human HeLa cells assessed as late apoptotic cells at 1 uM after 8 hrs by annexin-V FITC/propidium iodide staining based flow cytometric analysis relative to control; format: functional; summary of the method: as §1
HeLa [8] = experiment: Induction of apoptosis in human HeLa cells assessed as late apoptotic cells at 1 uM after 12 hrs by annexin-V FITC/propidium iodide staining based flow cytometric analysis relative to control; format: functional; summary of the method: as §1
HeLa [9] = experiment: Induction of apoptosis in human HeLa cells assessed as necrotic cells at 1 uM after 12 hrs by annexin-V FITC/propidium iodide staining based flow cytometric analysis relative to control; format: functional; summary of the method: as §1
HeLa [10] = experiment: Induction of cell cycle arrest in human HeLa cells at 1 uM after 16 hrs by propidium iodide/RNase A staining based FACS analysis; format: functional
Summary of the method: (§4)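 Cells were seeded at 1 million cells/mL in 24-well plates and grown to 70% confluence. They were exposed at 1 µM for 16 h, washed in cold PBS, fixed in absolute ethanol and stored at −20 °C. Staining was with RNase A (20 µg/mL final) and PI (50 µg/mL final) for 30 min at 37 °C in the dark. Results are given as the percentage of cells in each cell-cycle phase by FACS.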

A549 = experiment: Cytotoxicity against human A549 cells assessed as reduction in cell viability after 4 hrs by MTT assay; format: functional, cell-based
Summary of the method: (§5)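 MTT: 10,000–20,000 cells/well attached for 16 h, then washed twice with serum-free RPMI. Treated with 1–200 µM for 4 h, 3 parallel runs per concentration. MTT added for 2 h; medium partly removed and isopropanol added. A590 read. Viability = (A treated − A doxorubicin)/(A medium − A doxorubicin)×100. Mean of three experiments, triplicate wells each.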

HeLa [11] = experiment: Induction of nitric oxide production in human HeLa cells measured over 8 hrs by Griess reaction based assay; format: functional, cell-based
Summary of the method: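 Cells seeded at 2×10^6 cells/well for 12 h, then exposed to 1, 5 and 10 μM compound for 8 h at 37 °C. Culture supernatant mixed with Griess reagent (0.002% N-1-naphthyl-ethylenediamine dihydrochloride, 0.5% sulfanilic acid, 14% glacial acetic acid). Nitrite read by absorbance at 550 nm and compared with vehicle group.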

HeLa [12] = experiment: Induction of apoptosis in human HeLa cells assessed as change in Bid level at 1 to 3 uM after 24 hrs by Western blot analysis; format: functional, cell-based; summary of the method: as §3
MCF7 [13] = experiment: Induction of apoptosis in human MCF7 cells assessed as change in Bcl-2 level at 1 to 3 uM after 24 hrs by Western blot analysis; format: functional, cell-based; summary of the method: as §3
MCF7 [14] = experiment: Induction of apoptosis in human MCF7 cells assessed as viable cells at 1 uM after 12 hrs by annexin-V FITC/propidium iodide staining based flow cytometric analysis relative to control; format: functional; settings: MCF7, 12 h, read-out: Activity; summary of the method: as §1
MCF7 [15] = experiment: Induction of caspase-dependent apoptosis in human MCF7 cells assessed as activation of caspase-3 at 1 to 3 uM after 24 hrs by Western blot analysis; format: functional, cell-based; summary of the method: as §2
MCF7 [16] = experiment: Induction of cell cycle arrest in human MCF7 cells at 1 uM after 16 hrs by propidium iodide/RNase A staining based FACS analysis; format: functional; summary of the method: as §4
HeLa [17] = experiment: Induction of apoptosis in human HeLa cells assessed as effect on Mcl-1 long level at 1 to 3 uM after 24 hrs by Western blot analysis; format: functional, cell-based; summary of the method: as §3
HEK293 = experiment: Cytotoxicity against HEK293 cells assessed as reduction in cell viability after 4 hrs by MTT assay; format: cell-based, Homo sapiens; settings: Homo sapiens, HEK293, 4 h; read-out: IC50; summary of the method: as §5
MCF7 [18] = experiment: Induction of apoptosis in human MCF7 cells assessed as necrotic cells at 1 uM after 12 hrs by annexin-V FITC/propidium iodide staining based flow cytometric analysis relative to control; format: functional; summary of the method: as §1

Activity [4]: inactive
SMILES: Cn1cc(/C=N\NC(=O)c2cn(C)c3ccc(Br)cc23)c2ccccc21
viability at 1 µM (MCF7 [1]): 20.4%
Activity (MCF7 [2]): inactive
viability at 1 µM (HeLa [3]): 14.3%
Activity (HeLa [5]): inactive
Activity (MCF7 [6]): inactive
Activity (HeLa [7]): 11.5%
Activity (HeLa [8]): 18.42%
Activity (HeLa [9]): 0.3%
Activity (HeLa [10]): inactive
Activity (A549): Dose-dependent effect
IC50 (A549; Homo sapiens, A549, 4 h, read-out: IC50): 0.793 to 5.49 µM
Activity (HeLa [11]): Dose-dependent effect
Activity (HeLa [12]): inactive
Activity (MCF7 [13]): inactive
viability at 1 µM (MCF7 [14]): 40.5%
Activity (MCF7 [15]): inactive
Activity (MCF7 [16]): inactive
Activity (HeLa [17]): inactive
IC50 (HEK293): > 200 µM
Activity (MCF7 [18]): 2.61%
